The target in data set [1] is T1, NAD-dependent protein deacetylase sirtuin-2 (Homo sapiens) (UniProt Q8IXJ6).
T1 sequence (whole entry): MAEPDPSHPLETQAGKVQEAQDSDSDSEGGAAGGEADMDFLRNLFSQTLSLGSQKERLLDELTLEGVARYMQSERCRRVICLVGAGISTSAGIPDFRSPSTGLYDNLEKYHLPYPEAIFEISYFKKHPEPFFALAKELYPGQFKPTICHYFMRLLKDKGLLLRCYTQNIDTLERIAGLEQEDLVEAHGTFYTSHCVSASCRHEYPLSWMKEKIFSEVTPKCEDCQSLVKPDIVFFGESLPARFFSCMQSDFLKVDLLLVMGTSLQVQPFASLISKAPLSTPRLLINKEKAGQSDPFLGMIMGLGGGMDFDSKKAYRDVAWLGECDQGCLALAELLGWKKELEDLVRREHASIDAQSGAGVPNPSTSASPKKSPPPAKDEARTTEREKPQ
Put plainly: Inhibition of SIRT2 in human HCT116 cells assessed as increase in acetylated alpha-tubulin after 8 hrs by Western blot analysis. The format is cell-based. The note with it: HCT-116. The essentials:
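HCT116 cells grown in McCoy's 5A with 10% FBS. 5×10⁵ cells exposed 8 h to compound at 1 or 10 μM, alongside 20 μM etoposide. SDS lysates equalized by Bradford assay and run on 15% SDS-PAGE, then blotted onto nitrocellulose. Blots probed overnight at 4 °C for acetyl-p53, p53, acetyl-α-tubulin and α-tubulin, and detected by ECL. Signal given as acetylated/total protein ratio.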
On the technique in general: In western blotting, separated proteins are transferred to a membrane and probed.

Data set [2] addresses T2, NAD-dependent protein deacetylase sirtuin-1 (Homo sapiens, UniProt Q96EB6).
T2 sequence (Q96EB6 whole entry): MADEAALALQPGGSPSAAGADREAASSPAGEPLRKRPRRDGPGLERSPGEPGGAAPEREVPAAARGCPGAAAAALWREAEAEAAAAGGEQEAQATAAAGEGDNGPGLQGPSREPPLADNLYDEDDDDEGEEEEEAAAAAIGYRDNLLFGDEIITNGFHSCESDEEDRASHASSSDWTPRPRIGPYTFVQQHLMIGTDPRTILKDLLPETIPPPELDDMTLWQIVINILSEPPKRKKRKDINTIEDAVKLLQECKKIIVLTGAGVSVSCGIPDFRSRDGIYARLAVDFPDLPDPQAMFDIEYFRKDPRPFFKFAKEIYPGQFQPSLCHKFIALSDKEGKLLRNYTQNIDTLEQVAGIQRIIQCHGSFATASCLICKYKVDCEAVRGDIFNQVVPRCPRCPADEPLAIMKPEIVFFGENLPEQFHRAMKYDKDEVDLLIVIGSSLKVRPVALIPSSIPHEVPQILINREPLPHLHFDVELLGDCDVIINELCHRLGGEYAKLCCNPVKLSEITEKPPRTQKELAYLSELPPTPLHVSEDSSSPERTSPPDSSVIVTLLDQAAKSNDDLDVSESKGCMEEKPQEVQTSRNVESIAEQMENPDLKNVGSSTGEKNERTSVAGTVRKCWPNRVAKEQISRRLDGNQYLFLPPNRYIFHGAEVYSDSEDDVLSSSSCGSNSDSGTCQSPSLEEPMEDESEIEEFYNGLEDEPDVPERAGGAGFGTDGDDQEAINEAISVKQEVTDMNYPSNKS
Put plainly: Inhibition of human recombinant SIRT1 using Fluor de Lys-SIRT as substrate incubated for 60 mins prior to substrate addition measured after 60 mins by fluorimetric analysis. The essentials:
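Human recombinant SIRT1 run the same way: 60 min at 37 °C with 1 mM NAD⁺ and serial compound dilutions, then 25 μM Fluor de Lys-SIRT substrate for 60 min. Stopped with nicotinamide-containing Developer II and read 45 min later at ex 360/em 460 nm. IC₅₀ from logit regression of % inhibition vs control; means of ≥3 experiments.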

Another data set concerns the target Cytochrome P450 3A4 (Homo sapiens, UniProt P08684). Put plainly: Inhibition of CYP3A4. The format is ADME.
Data set [3] in a line: Metabolic stability in human liver microsomes assessed as compound remaining at 0.5 mg after 15 mins. The following applies: read-out: Stability. The format is ADME, Microsome. (In general: Microsomes from liver hold many membrane-bound enzymes, among them those of drug oxidation.)
A further data set has as its target Histone deacetylase 5 (Homo sapiens, UniProt Q9UQL6). Put plainly: Inhibition of HDAC5.
The next data set deals with T3, Histone deacetylase 11 (Homo sapiens, UniProt Q96DB2).
T3 sequence (Q96DB2 whole entry): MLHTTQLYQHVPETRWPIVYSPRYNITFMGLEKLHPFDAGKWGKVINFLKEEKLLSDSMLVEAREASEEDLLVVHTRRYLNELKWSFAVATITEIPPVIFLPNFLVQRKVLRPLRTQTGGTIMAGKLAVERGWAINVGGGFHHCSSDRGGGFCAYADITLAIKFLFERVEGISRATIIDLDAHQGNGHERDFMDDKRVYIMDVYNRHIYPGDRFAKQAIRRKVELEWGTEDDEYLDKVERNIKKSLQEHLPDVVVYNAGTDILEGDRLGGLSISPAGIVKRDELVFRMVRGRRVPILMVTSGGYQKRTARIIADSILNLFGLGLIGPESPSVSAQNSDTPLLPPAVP
Put plainly: Inhibition of HDAC11.

The target of another data set is Cytochrome P450 2D6 (Homo sapiens, UniProt P10635). Put plainly: Inhibition of CYP2D6. The format is ADME.
Another data set concerns the target T4, Histone deacetylase 8 (Homo sapiens, UniProt Q9BY41).
T4 sequence (Q9BY41 whole entry): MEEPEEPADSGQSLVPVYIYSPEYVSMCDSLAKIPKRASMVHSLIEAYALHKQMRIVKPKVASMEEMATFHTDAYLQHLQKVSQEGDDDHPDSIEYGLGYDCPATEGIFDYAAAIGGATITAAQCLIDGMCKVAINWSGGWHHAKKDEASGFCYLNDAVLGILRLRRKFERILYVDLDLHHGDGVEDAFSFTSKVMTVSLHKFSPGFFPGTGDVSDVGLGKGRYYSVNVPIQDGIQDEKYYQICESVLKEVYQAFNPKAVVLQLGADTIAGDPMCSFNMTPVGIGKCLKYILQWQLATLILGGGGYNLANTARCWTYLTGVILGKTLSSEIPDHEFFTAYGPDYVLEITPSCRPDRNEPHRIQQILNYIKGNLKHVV
Put plainly: Inhibition of HDAC8.

Data set [4] concerns the target T1, NAD-dependent protein deacetylase sirtuin-2 (Homo sapiens). Put plainly: Binding affinity to recombinant SIRT2 by surface plasmon resonance assay. On the technique in general: Surface plasmon resonance follows binding to a sensor surface in real time, without labels.
The next data set has as its target Histone deacetylase 3 (Homo sapiens, UniProt O15379). Put plainly: Inhibition of HDAC3.

Sequence of Histone deacetylase 3 (O15379 whole entry): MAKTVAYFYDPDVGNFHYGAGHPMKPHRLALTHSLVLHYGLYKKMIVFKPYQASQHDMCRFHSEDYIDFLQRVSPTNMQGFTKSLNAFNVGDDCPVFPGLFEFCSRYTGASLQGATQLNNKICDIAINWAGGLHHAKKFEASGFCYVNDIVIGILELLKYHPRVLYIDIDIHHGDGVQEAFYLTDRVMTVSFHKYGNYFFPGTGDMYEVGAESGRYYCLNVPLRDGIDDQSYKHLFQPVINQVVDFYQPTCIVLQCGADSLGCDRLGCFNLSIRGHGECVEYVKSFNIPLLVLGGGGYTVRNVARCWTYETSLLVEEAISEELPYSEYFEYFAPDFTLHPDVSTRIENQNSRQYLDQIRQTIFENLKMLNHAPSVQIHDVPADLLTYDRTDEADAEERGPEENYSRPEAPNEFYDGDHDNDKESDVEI
Sequence of Cytochrome P450 3A4 (P08684 whole entry): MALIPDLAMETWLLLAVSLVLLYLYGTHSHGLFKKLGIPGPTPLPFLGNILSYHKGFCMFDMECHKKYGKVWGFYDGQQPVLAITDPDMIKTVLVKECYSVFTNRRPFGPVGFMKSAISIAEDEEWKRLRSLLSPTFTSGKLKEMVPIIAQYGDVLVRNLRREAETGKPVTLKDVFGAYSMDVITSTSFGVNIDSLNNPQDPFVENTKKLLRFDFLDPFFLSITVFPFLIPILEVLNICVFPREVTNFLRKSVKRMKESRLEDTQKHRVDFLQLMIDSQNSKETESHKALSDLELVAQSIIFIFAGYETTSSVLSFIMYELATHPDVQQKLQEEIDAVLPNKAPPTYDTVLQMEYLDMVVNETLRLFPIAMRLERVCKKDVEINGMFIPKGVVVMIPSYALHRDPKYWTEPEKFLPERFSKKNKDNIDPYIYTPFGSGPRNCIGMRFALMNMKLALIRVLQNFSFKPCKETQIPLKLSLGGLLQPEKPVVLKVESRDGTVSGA
Sequence of Histone deacetylase 5 (Q9UQL6 whole entry): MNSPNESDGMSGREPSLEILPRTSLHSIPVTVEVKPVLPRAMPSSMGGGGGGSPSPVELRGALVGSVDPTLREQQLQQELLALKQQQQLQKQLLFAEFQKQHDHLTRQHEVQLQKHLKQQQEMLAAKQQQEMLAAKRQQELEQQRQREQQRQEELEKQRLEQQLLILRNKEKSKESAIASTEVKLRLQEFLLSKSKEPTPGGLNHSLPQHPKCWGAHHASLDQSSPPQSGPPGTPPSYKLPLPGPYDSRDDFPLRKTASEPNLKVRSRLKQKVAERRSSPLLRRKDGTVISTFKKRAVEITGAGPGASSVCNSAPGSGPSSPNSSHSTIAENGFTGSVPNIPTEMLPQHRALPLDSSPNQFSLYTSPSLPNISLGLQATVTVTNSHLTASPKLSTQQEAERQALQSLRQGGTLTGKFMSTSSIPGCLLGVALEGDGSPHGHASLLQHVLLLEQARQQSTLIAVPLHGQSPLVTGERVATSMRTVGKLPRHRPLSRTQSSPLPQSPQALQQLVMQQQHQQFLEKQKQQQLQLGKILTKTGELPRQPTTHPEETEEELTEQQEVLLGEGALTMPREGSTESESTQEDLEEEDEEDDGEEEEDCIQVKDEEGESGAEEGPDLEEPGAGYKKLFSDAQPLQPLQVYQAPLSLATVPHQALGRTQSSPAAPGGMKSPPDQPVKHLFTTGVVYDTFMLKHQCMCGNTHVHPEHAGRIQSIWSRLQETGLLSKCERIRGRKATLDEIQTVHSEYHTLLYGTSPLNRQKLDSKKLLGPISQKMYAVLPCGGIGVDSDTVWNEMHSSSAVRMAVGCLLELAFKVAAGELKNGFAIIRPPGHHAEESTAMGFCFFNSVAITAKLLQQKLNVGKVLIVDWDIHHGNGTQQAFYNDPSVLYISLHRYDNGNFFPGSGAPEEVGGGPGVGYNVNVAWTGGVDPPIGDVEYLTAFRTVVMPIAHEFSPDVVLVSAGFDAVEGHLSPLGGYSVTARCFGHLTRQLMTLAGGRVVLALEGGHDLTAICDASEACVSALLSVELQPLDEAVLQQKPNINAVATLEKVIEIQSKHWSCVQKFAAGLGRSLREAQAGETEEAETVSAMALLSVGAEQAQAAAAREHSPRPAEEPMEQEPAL
Sequence of Cytochrome P450 2D6 (P10635 whole entry): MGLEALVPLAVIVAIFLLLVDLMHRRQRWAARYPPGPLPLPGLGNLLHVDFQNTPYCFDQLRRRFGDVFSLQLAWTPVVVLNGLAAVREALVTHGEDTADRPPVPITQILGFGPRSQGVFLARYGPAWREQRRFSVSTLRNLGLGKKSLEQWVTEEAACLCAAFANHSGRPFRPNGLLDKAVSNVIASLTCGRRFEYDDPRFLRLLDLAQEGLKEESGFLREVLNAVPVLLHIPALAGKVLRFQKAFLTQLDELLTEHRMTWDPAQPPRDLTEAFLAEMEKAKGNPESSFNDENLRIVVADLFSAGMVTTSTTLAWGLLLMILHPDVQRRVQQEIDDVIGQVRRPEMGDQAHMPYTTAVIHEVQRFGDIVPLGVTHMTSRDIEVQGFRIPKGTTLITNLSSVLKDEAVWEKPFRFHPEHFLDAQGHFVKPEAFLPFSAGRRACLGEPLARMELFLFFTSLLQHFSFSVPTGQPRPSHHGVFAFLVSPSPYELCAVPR

One may read the IC50 as the concentration that gives 50% inhibition. For the compound `NC(=O)c1ccccc1Nc1cccc(OCCc2ccccc2)c1`, the inhibition result in data set [1] is “Dose-dependent effect”. Besides, the IC50 in [2] is over 100 µM; against Cytochrome P450 3A4 it was over 10 µM; at Histone deacetylase 5 it was over 30 µM; at Histone deacetylase 11, over 30 µM; against Cytochrome P450 2D6 it was over 10 µM; at Histone deacetylase 8, over 30 µM. In addition, on Histone deacetylase 3, the concentration for half-maximal inhibition (IC50) is over 30 µM. Also, the remaining at 0.25 h in data set [3] was determined as 64%. In data set [4], the Activity entry was “Dose-dependent effect”.

(Values after ChEMBL document CHEMBL2150931, “Design, synthesis, and biological activity of a novel series of human sirtuin-2-selective inhibitors” (J Med Chem, 2012).)
